Assay outcomes deposited in PubChem by several laboratories.
Only some compounds are listed: those with a hit (about 1.6% of all), similar ones and a draw of the others.
NOD2 RIPK2 PPI: NOD2-RIPK2 binding disruptors in cells, primary screen, fluorescence, CHO cells, BLA complementation | Receptor-interacting serine/threonine-protein kinase 2 (Homo sapiens), O43353 | CCF4 ratio | inhibition, % at 4.98 µM | 0.38% of 360,000 active | AID 624267, 2012; in the data active means inhibition above about 21%
SR-BI DiI-HDL act: activators of SR-BI mediated DiI-HDL uptake, primary screen, ldlA[mSR-BI] CHO cells, DiI fluorescence; AID 504775, 2011; 0.096% of 320,000 active; 3 h; 100 = double the neutral-control signal; activation, % at 12.5 µM;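 active means mean replicate activation of at least 60% and every replicate at or above 60%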
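System: LDL receptor-deficient CHO ldlA cells overexpressing murine SR-BI | Timing: 3 h uptake period with compound, 37 °C | Medium: HEPES-buffered (25 mM, pH 7.4) F12 plus 0.5% BSA | Dosing: Single-point compound dose | Signal: Bottom-read fluorescence, 550/595 nm | Read-out: Retained DiI signal reflecting DiI-HDL uptake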
Lipid droplet: inhibitors of hepatocyte lipid droplet formation, primary screen, imaging, high-throughput imaging, BODIPY stain; AML12 mouse hepatocytes, oleate lipid droplets; inhibition, % at 6.5 µM; 0.4% of 240,000 active;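 active means lipid droplet intensity inhibited by at least 50%, with more than 500 cells counted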
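Assay system: AML12 mouse liver cells | Compound: 6.5 µM single-point dosing | Schedule: Overnight exposure | Technique: Fluorescence imaging, 20x objective, two fields per well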
SR-BI HDL uptake: inhibitors of SR-BI mediated HDL lipid uptake, primary screen, ldlA[mSR-BI] cells, fluorescence, single point. Scavenger receptor class B member 1 (Mus musculus), Q61009. ldlA[mSR-BI] CHO cells, DiI-HDL uptake fluorescence, 3 h. inhibition, % at 12.5 µM. 0.96% of 320,000 active;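 active means mean replicate inhibition of at least 70% and a set share of replicates each scoring 70 or more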
TLR9-MyD88 inh: inhibitors of TLR9-MyD88 association in cells, primary screen, cell-based, CHO, BLA complementation, fluorescence | inhibition, % at 4.98 µM | CCF4 FRET ratio | 0.21% of 340,000 active | AID 504734, 2011;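 active means inhibition above the mean over all tested compounds plus 3 SD, cut at about 21% in these data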
Target sequence (Q99836 whole entry, looked up): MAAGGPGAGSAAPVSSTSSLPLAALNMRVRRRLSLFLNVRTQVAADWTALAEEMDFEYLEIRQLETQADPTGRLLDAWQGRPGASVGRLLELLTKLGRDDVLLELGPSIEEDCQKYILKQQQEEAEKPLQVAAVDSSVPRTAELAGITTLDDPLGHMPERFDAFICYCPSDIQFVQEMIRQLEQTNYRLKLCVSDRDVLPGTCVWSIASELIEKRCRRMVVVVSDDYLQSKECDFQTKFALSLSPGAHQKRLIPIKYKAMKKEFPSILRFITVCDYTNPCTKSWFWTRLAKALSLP
Target sequence (Q9NR96 whole entry, looked up): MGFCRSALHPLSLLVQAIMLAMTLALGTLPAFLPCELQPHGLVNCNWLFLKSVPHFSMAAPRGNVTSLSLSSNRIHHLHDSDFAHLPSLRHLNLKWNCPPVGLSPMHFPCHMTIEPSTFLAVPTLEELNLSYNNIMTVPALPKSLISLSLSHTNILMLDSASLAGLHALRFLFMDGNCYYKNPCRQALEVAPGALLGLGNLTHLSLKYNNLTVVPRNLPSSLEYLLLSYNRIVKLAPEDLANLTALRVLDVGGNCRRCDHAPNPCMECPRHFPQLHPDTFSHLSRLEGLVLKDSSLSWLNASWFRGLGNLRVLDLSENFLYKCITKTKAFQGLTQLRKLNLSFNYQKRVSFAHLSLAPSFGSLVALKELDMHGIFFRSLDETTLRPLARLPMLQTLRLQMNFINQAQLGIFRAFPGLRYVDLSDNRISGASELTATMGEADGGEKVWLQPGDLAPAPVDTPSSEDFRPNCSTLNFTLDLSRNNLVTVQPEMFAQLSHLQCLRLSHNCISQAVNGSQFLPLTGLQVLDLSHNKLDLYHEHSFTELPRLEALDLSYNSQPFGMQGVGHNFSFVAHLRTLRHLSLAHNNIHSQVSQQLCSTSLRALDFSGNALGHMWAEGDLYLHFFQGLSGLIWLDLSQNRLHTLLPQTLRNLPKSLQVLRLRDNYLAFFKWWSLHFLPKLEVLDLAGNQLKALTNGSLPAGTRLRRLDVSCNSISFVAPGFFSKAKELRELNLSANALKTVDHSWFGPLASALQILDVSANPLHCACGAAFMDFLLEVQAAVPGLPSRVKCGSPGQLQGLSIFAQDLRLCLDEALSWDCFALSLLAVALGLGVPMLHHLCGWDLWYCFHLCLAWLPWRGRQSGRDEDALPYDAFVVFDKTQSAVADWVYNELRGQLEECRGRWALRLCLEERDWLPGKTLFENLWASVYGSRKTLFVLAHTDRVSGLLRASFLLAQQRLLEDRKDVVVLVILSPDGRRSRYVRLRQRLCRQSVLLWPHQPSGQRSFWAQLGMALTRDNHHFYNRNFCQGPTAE
TLR4-MyD88 BLA: inhibitors of TLR4-MyD88 association in cells, primary screen, cell-based, HeLa CL3-4, BLA complementation, FRET ratio; HeLa CL3-4 TLR4/MyD88 BLA complementation; AID 861, 2007; 0.18% of 200,000 active; inhibition, % at 8.4 µM; Toll-like receptor 4 (Homo sapiens) + Myeloid differentiation primary response protein …; in the data active means inhibition above about 25%
A number is an active result; - = inactive; . = no result given.

SMILES	NOD2 RIPK2 PPI	SR-BI DiI-HDL act	Lipid droplet	SR-BI HDL uptake	TLR9-MyD88 inh	TLR4-MyD88 BLA
O=C(NNC1=C(C(=O)C(F)(F)F)CCC1)c1ccc(Cl)cc1	-	-	.	93	-	-
CN(CC(=O)Nc1ccc(Cl)c(Cl)c1)C(=O)C1CCC1	-	-	.	-	-	.
COc1cc([N+](=O)[O-])ccc1NC(=O)Nc1nc2c(s1)CCCC2	-	-	-	72.3	-	-
COc1cc(/C=N/N=C2/C(=O)Nc3ccccc32)ccc1O	-	-	-	-	-	-
COc1ccccc1OCC(=O)Nc1ccc(NC(=O)COc2ccccc2OC)cc1	-	-	-	92	-	.
CC(=O)COc1ccc2c(-c3ccccc3)cc(=O)oc2c1C	-	-	-	72	-	.
COCCn1c(=NC(=O)/C=C/c2cccs2)sc2cc(NC(C)=O)ccc21	-	-	-	72.2	-	-
COC(=O)C1=C(N)OC2=C(C(=O)CC(C)(C)C2)C1c1cccs1 (stereo unspecified)	-	821.5	.	-	-	-
CSc1ncc(CN2CCc3c([nH]c4ccccc34)C2c2cccc(O)c2)cn1 (stereo unspecified)	-	-	-	-	-	-
COc1cc(/C=N/NC(N)=S)ccc1OCC(=O)Nc1ccc(C)c(C)c1	-	-	-	73	-	-
CCc1nn(C(C)C(=O)NCCN2CCN(c3cccc(C)c3C)CC2)c(=O)c2cc3occc3n12 (stereo unspecified)	-	-	-	80	-	-
CCOc1ccc(C(=O)COC(=O)c2cc([N+](=O)[O-])ccc2N2CCOCC2)cc1	-	-	.	79	-	.
Cc1cccc(/C=N/NC(=O)c2ccc3c(c2)OCCO3)c1O	-	-	-	111	-	.
O=C(N/N=C\c1cn(-c2ccccc2)nc1-c1ccccc1)c1ccc2c(c1)OCO2	-	-	.	-	-	-
COCCCNC(=O)C[C@@H]1C[C@@]2(C(=O)OC)CCCCC=C2N(CCc2ccc(OC)c(OC)c2)C1=O	-	.	.	.	.	.
CCC(=O)NC(=S)Nc1cccc(NC(=O)c2ccc(Cl)cc2Cl)c1	-	-	.	81	-	-
CC1(C)C(=O)OC(c2cccn2-c2ccc([N+](=O)[O-])cc2)C2(CCCCC2)C1=O (stereo unspecified)	-	-	-	-	-	-
O=C(NCC1CCCO1)c1ccccc1NS(=O)(=O)c1ccc(Br)s1 (stereo unspecified)	-	-	.	-	-	.
CCN1CCN(c2nnc(-c3ccccc3)c3ccccc23)CC1	-	-	-	-	-	.
Cc1ccc(NC(=O)COC(=O)Cc2c[nH]c3ccccc23)cc1F	-	-	.	-	-	.
Cn1c(=O)c2c(ncn2CCOC(=O)C(C)(C)Oc2ccc(Cl)cc2)n(C)c1=O	-	.	.	.	-	.
CCOc1ccc(NC(=O)Cn2nnc(C(=O)NCCc3ccc(OC)c(OC)c3)c2N)cc1	-	-	.	74	-	-
Cc1ccc(C(=O)Nc2ccc(C(=O)N/N=C/c3ccc(C)o3)cc2)cc1	-	-	-	79.7	-	.
O=[N+]([O-])c1cccc(S(=O)(=O)Nc2nc3ccccc3nc2Nc2cccc(S(=O)(=O)N3CCCCC3)c2)c1	-	-	-	76	-	-
CCOc1ccccc1C(=O)Nc1nn[nH]n1	-	-	-	-	-	-
SMILES	NOD2 RIPK2 PPI	SR-BI DiI-HDL act	Lipid droplet	SR-BI HDL uptake	TLR9-MyD88 inh	TLR4-MyD88 BLA
CC(=O)C(C(c1ccccc1)N1CCOCC1)N1CCOCC1 (stereo unspecified)	-	-	.	-	-	.
CCCCOc1ccc(/C(O)=C(\C#N)c2nc3ccccc3[nH]2)cc1	-	-	.	-	-	.
O=C(NCc1ccco1)c1cccc(NS(=O)(=O)c2ccccc2F)c1	-	-	-	-	-	-
Cc1ccc(-c2ccc(=O)n(CC(=O)NCc3ccc(F)cc3)n2)cc1	-	-	-	-	-	-
COc1ccc2c(Cl)c(C(=O)N/N=C/c3cccnc3)sc2c1	-	.	-	.	-	.
COc1cc(-c2cc(C(=O)Nc3ccc(N4CCOCC4)cc3)c3ccccc3n2)cc(OC)c1OC	-	-	-	90.4	-	.
COc1cccc(-c2nn(C)c3sc(C(=O)Nc4ccc5c(c4)OCCO5)cc23)c1	-	-	-	86	-	-
CCCCSc1nnc(-c2ccccc2)c2ccccc12	-	-	-	74	-	-
O=S(=O)(c1ccc2ccccc2c1)N1CCC(c2nc(-c3ccncc3)no2)CC1	-	-	-	-	-	-
N#Cc1nc(-c2ccc(OCc3ccccc3)cc2)oc1N1CCOCC1	-	-	-	71.0	-	-
Cc1cc(C2=CC(C)(c3cc(C)oc3C)Nc3nc(C(F)(F)F)nn32)c(C)o1 (stereo unspecified)	.	.	.	.	.	-
O=C(N/N=C/c1ccncc1)c1ccc(NS(=O)(=O)c2cccs2)cc1	-	-	-	-	-	-
CC(C)Nc1nc(NCc2ccccc2)c2sccc2n1	-	.	.	.	.	.
C[C@@H]1CN([C@H](C)CO)C(=O)c2cc(NC(=O)Cc3cn(C)c4ccccc34)ccc2O[C@H]1CN(C)S(=O)(=O)c1ccc(F)cc1	-	-	.	72.7	-	.
CN(C)CCNC(=O)CN1C(=O)COc2ccc(C(C)(C)C)cc21	-	-	.	-	-	-
CC1CN(C2CCN(S(=O)(=O)c3ccccc3)CC2)CC(C)O1 (stereo unspecified)	-	289	-	-	-	-
CCCCC(c1nnnn1CC1CCCO1)N1CCN(c2ccccc2)CC1 (stereo unspecified)	-	-	-	-	-	-
CC(C)(C)OC(=O)N(Cc1ccccc1)Cc1cccc(OCc2cccc(NC(=O)c3ccccc3)c2)c1	-	-	.	73.4	-	.
O=C(NNC(=O)c1cc(Cl)ccc1O)c1ccc(NS(=O)(=O)c2cccs2)cc1	-	-	.	119	-	.
O=C(N/N=C/c1cccc([N+](=O)[O-])c1)c1cccc2cc[nH]c12	-	-	-	-	-	-
O=C(Nc1ccc2oc(=O)ccc2c1)c1ccc(-c2ccccc2[N+](=O)[O-])o1	-	-	-	78.0	-	.
Cc1noc(NS(=O)(=O)c2ccc(NC(=O)c3cc4ccccc4o3)cc2)c1C	-	-	.	-	-	.
Cc1[nH]c(=S)sc1Cc1ccc(F)cc1	-	-	-	-	-	-
CCNC(=O)N1C[C@H]2CON(C)[C@H]2C[C@H]1c1ccccc1Br	-	.	.	.	-	.
Cc1cccc(N2CCN(C(=S)Nc3ccc4nc(N5CCN(C)CC5)cc(C)c4c3)CC2)c1C	-	-	-	89	-	-
COc1ccc(OCC(=O)Nc2ccc(N3CCN(C(=O)c4ccccc4C)CC3)cc2)cc1	-	-	-	77.1	-	-
